Source: PubChem
Compounds with a hit are over-represented: about 3.7% of the library has one in this group of screens.
EP2 modulator = modulates human prostaglandin E2 receptor EP2 signaling; induction, % at 25 µM; EP2-expressing cells, cAMP HTRF FRET, PGE2 co-stimulation; P43116; actives 0.83% (n = 260,000);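 active means compounds whose cAMP rise, as percent of the full-agonist control response, exceeds 60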;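 further: rat C6 glioma line stably carrying human EP2 under a CMV promoter; the protocol text gives 20 µM as final concentration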
OX1R antag-1 = OX1R (human) antagonism; OX1R-expressing cells, FRET antagonist read-out; inhibition, % at 6.6 µM; actives 1.8% (n = 330,000); AID 485270; in the data active means inhibition mostly above about 38%, no sharp cut-off; inactive means mostly below about 40%
Target sequence (O43613 whole entry, looked up): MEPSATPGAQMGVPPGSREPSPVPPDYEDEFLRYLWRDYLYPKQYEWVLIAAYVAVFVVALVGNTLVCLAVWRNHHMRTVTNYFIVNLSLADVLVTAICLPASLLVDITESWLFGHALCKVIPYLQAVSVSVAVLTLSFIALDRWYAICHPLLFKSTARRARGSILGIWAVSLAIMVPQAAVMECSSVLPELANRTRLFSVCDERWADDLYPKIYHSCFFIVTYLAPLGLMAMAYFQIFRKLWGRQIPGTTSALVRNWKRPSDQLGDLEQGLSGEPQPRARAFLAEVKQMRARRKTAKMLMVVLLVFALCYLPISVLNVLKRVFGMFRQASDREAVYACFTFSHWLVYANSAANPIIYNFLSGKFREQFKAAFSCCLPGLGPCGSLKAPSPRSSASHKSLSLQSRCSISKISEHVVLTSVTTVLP
CHO parental Ca = signal in parental CHO cells, OX1R antagonist counter-screen | parental CHO-K1, ATP-induced calcium, Fluo-8 fluorescence | actives 0.63% (n = 330,000) | AID 463079 | inhibition, % at 5.6 µM;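 active means inhibition above that plate's mean sample inhibition plus 3 SD, cut at about 26% in these data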
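Assay system: parental CHO cells; Read-out basis: percent inhibition of ATP-evoked calcium rise, normalized to controls; Benchmarks: ATP and no-ATP DMSO wells; Compound dosing: single nominal dose of 5.6 µM per compound; Signal: Fluo-8 calcium dye fluorescence; Also added: ATP as calcium-mobilizing challenge; Repeats: singlicate.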
GPR7 antagonist = human neuropeptides B/W receptor 1 antagonism | GPR7-expressing cells, fluorescence antagonist assay | actives 1.1% (n = 290,000) | P48145 | inhibition, % at 4.4 µM; in the data active means inhibition above about 16%, passing the limit was not always enough;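 further: cells stimulated with the agonist NPW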
PGE2 EP2 inh = blocks the human prostaglandin E2 receptor EP2. actives 0.52% (n = 260,000). P43116. inhibition, % at 25 µM. C6 glioma cells expressing human EP2, cAMP TR-FRET; cells stimulated with saturating PGE2;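 active means percent inhibition above 40 after rounding to a whole number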;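 further: rat C6 glioma host cells with rolipram phosphodiesterase inhibitor present; the protocol text gives 20 µM as final concentration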
OX1R antag-2 = blocks the human orexin 1 receptor; O43613; CHO/OX1R cells, Fluo-8 calcium fluorescence, orexin A; inhibition, % at 5 µM; actives 0.43% (n = 330,000); AID 434989;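 active means inhibition above its plate's threshold, mean inhibition of all tested compounds on the plate plus 3 SD, cut at about 37% in these data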
OX1R Ca confirm = confirmation of human orexin 1 receptor antagonists | shares compounds with OX1R antag-2 | CHO/OX1R cells, orexin A calcium Fluo-8 fluorescence | inhibition, % at 5 µM | actives 38% (n = 1,100); in the data active means inhibition above about 29%
CHO Ca triplic = signal in parental CHO cells, OX1R antagonist counter-screen; inhibition, % at 5.6 µM; parental CHO-K1, ATP-induced calcium, Fluo-8 fluorescence; actives 9.3% (n = 1,100); shares compounds with OX1R antag-2;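 active means inhibition above a per-plate limit, the mean inhibition of that plate's test compounds plus 3 SD, cut at about 25% in these data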
Large screens that a line does not name were inactive (follow-up assays come after a bar, where shown).

O=C(CSCc1ccc(Cl)cc1)N/N=C/c1ccc(OCC(=O)Nc2ccccc2)cc1	none | OX1R Ca confirm inactive | CHO Ca triplic inactive
COc1cccc(Nc2c(Nc3cccc(OC)c3)c(=O)c2=O)c1	none (no result: EP2 modulator, PGE2 EP2 inh)
Cc1cccc(OCC(=O)Nc2ccc(N3CCN(C(=O)c4ccco4)CC3)cc2)c1	OX1R antag-2 52.6 | OX1R Ca confirm 49.7 | CHO Ca triplic 51.3
Fc1ccc(C2=CC(c3ccc(Br)o3)n3ncnc3N2)cc1 (stereo unspecified)	none | OX1R Ca confirm inactive | CHO Ca triplic inactive
Cc1ccccc1-c1nnn(Cc2cccc(S(=O)(=O)N3CCOCC3)c2)n1	OX1R antag-2 43.5 (no result: EP2 modulator, GPR7 antagonist, PGE2 EP2 inh) | OX1R Ca confirm 43.9 | CHO Ca triplic inactive
CCN1C(=O)/C(=C/C=C2\N(CC)c3cc(S(=O)(=O)N(C)C)ccc3N2c2ccccc2)SC1=S	none | OX1R Ca confirm 72 | CHO Ca triplic 68
COCCNC(=S)N(Cc1ccco1)Cc1cc2ccc(C)c(C)c2[nH]c1=O	none (no result: OX1R antag-1, CHO parental Ca, GPR7 antagonist, OX1R antag-2)
Cn1c(=O)c2c(nc(SCC(=O)N3c4ccccc4CCc4ccccc43)n2C)n(C)c1=O	none (no result: OX1R antag-1, CHO parental Ca, OX1R antag-2)
O=C(NCc1ccccc1)c1csc2c1CCCCC2	none
Cn1c(=O)c(S(=O)(=O)C(C)(C)C)c(O)c2ccccc21	none
CCN(CC)C(=O)C1c2ccccc2Oc2ccccc21	none (no result: EP2 modulator, PGE2 EP2 inh) | OX1R Ca confirm inactive | CHO Ca triplic inactive
CC(NC(=O)c1ccc(F)cc1)c1ccc(F)cc1 (stereo unspecified)	none
COc1ccc(/C=C2\C(=O)NC(=S)N2C(=O)c2ccc(F)cc2)cc1	none | OX1R Ca confirm inactive | CHO Ca triplic inactive
COC(=O)[C@H](Cc1c[nH]c2ccccc12)NC(=O)CCCc1c[nH]c2ccccc12	none (no result: EP2 modulator, PGE2 EP2 inh) | OX1R Ca confirm 64 | CHO Ca triplic inactive
O=C(NC(=S)Nc1ccccc1OC(F)F)c1ccc2c(c1)OCO2	none (no result: EP2 modulator, GPR7 antagonist, PGE2 EP2 inh)
CCN(CC)c1ccc(C(=O)c2ccccc2C(=O)O)c(O)c1	none
Cc1ccc(NC(=O)C(OC(=O)c2ccc(C=O)cc2)c2ccccc2)cc1Cl (stereo unspecified)	none | OX1R Ca confirm 32 | CHO Ca triplic inactive
C=C(C)COc1ccc(-c2[nH]ncc2-c2ccccc2OC)c(O)c1	none | OX1R Ca confirm inactive | CHO Ca triplic inactive
Cc1ncc(CO)c2c1Oc1nc(-c3ccccc3F)nc(SCC(=O)N(C)c3ccccc3)c1C2	none (no result: EP2 modulator, PGE2 EP2 inh) | OX1R Ca confirm inactive | CHO Ca triplic inactive
Cc1ccc(C(=O)N2CCCC(N(C)Cc3ccccc3)C2)s1 (stereo unspecified)	none (no result: EP2 modulator, OX1R antag-1, CHO parental Ca, PGE2 EP2 inh, OX1R antag-2)
OC1(c2ccccc2)CCN(Cc2ccccc2)CC1	none
CC(=O)c1ccc(OCC(=O)OC(C)C(=O)NC2CCCCC2)cc1 (stereo unspecified)	none (no result: EP2 modulator, GPR7 antagonist, PGE2 EP2 inh)
CCNC(=S)N(CCCN(C)C)Cc1cc2cc3c(cc2[nH]c1=O)OCCO3	none (no result: EP2 modulator, PGE2 EP2 inh)
O=C(NC(=S)Nc1ccc(N2CCCCC2)c(Cl)c1)c1ccc2c(c1)OCCO2	none (no result: PGE2 EP2 inh)
CCN(CC)c1ccc(/C=N/NC(=O)c2ccco2)cc1	none
COc1ccc(C(=O)NNC(=S)NC(=O)c2ccco2)cc1	none | OX1R Ca confirm inactive | CHO Ca triplic inactive
COc1ccc2c(-c3ccc(OCCN4CCOCC4)cc3)c(-c3ccccc3OC)sc2c1	none (no result: EP2 modulator, GPR7 antagonist, PGE2 EP2 inh)
C=CCNc1nc(N(c2ccccc2)c2ccccc2)nc(-n2ccnc2)n1	none | OX1R Ca confirm 87.9 | CHO Ca triplic inactive
COc1ccc(NS(=O)(=O)c2ccc(N3CCCCC3)c(N)c2)cc1	OX1R antag-2 62.2 (no result: EP2 modulator, GPR7 antagonist, PGE2 EP2 inh) | OX1R Ca confirm inactive | CHO Ca triplic 65.1
CCCC(=O)Nc1ccc(Sc2ccc([N+](=O)[O-])cc2)cc1	none | OX1R Ca confirm inactive | CHO Ca triplic inactive
COc1cccc(NC(=O)C2CCCN2S(=O)(=O)c2ccc(F)cc2)c1 (stereo unspecified)	none (no result: OX1R antag-1, CHO parental Ca, GPR7 antagonist, OX1R antag-2)
COC(=O)Cn1c(=O)c2c(nc3n2CC(C)CN3CCc2ccccc2)n(C)c1=O (stereo unspecified)	none (no result: EP2 modulator, OX1R antag-1, CHO parental Ca, PGE2 EP2 inh, OX1R antag-2)
